According to ChEMBL document CHEMBL1132256, “Structure-activity relationships for substituted bis(acridine-4-carboxamides): a new class of anticancer agents” (J Med Chem, 1999):

Assays:
SK-OV-3 = assay: inhibitory activity against ovarian carcinoma SKOV3 cell line.; format: functional; conditions: Homo sapiens
How it was run: (§1)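 Tested in the NCI human cell line panel. GI50 = drug concentration (nM) giving growth inhibition to 50% of controls; values below 10 nM were taken as 10 nM in calculations.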

NCI/ADR-RES = assay: inhibitory activity against multi drug resistant NCI/ADR cell line.; format: functional; conditions: Homo sapiens; how it was run: as §1
Jurkat [1] = assay: Concentration required to inhibit 50% growth of human Jurkat cells; format: functional, cell-based
How it was run: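 Jurkat leukemia (JLC) cells seeded at 3.75 × 10^3 cells/well and exposed to drug for 4 days; growth measured by sulforhodamine assay. IC50 = drug concentration (nM) reducing cell number to 50% of control cultures. Independent assays in duplicate, coefficients of variation ca. 25%.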

MCF7 = assay: inhibitory activity against multi drug resistant MCF cell line.; format: functional; conditions: Homo sapiens, in the assay text read “MCF7 cell line” for “multi drug resistant MCF cell line”; how it was run: as §1
Jurkat [2] = assay: Ratio of inhibitory activity against amsacrine resistant jurkat cells to inhibitory activity against wild type human jurkat cells; format: functional
How it was run: (§2)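 Wild-type Jurkat (JLC) and its amsacrine-resistant (JLA) or doxorubicin-resistant (JLD) sublines each seeded at 3.75 × 10^3 cells/well, 4 days with drug, sulforhodamine read-out. IC50 (nM) for 50% of control cell number; ratio = resistant-line IC50 divided by JLC IC50. Duplicate assays, CV ca. 25%.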

P388 = assay: Inhibitory activity against Murine […]; format: functional, cell-based; conditions: Mus musculus
How it was run: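 Murine P388 leukemia cells seeded at 4.5 × 10^3 cells/well, cultured 3 days with drug; growth measured by [3H]TdR uptake. IC50 = drug concentration (nM) reducing cell number to 50% of controls. Independent assays in duplicate, CV ca. 25%.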

[3] = tested on: Lewis lung carcinoma cell line; assay: Inhibitory activity of tested against Murine Lewis lung carcinoma; format: functional, cell-based; conditions: Mus musculus
How it was run: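 Lewis lung carcinoma (LLTC) cells at 10^3 cells/well, 4-day continuous drug exposure, growth read by sulforhodamine assay. IC50 (nM) = concentration giving 50% of control cell number. Duplicate independent assays, CV ca. 25%.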

HT-29 = assay: inhibitory activity against colon HT-29 cell line.; format: functional; conditions: Homo sapiens; how it was run: as §1
Jurkat [4] = assay: Ratio of inhibitory activity against doxorubicin resistant jurkat cells to inhibitory activity against wild type human jurkat cells; format: functional; how it was run: as §2
HCT-116 = assay: inhibitory activity against colon HCT116 cell line.; format: functional; conditions: Homo sapiens; how it was run: as §1
CAKI-1 = assay: inhibitory activity against renal tumor […] cell line.; format: functional; conditions: Homo sapiens; how it was run: as §1

Structure (SMILES) | GI50 (SK-OV-3) [nM] | IC50 (Jurkat [1]) [nM] | GI50 (MCF7) [nM] | IC50 (P388) [nM] | IC50 [3] [nM] | GI50 (HT-29) [nM] | GI50 (HCT-116) [nM] | GI50 (NCI/ADR-RES) [nM] | Ratio (Jurkat [2]) | Ratio (Jurkat [4]) | GI50 (CAKI-1) [nM]
CCc1cccc2cc3cccc(C(=O)NCCCN(C)CCCNC(=O)c4cccc5cc6cccc(CC)c6nc45)c3nc12 | 10000 | 113 | 265 | 170 | 27 | 1390 | 221 | 1340 | 0.7 | 0.9 | 104
Cc1ccc2cc3cccc(C(=O)NCCCN(C)CCCNC(=O)c4cccc5cc6ccc(C)cc6nc45)c3nc2c1 | 3040 | 177 | 530 | 345 | 56 | 62 | 130 | 407 | 0.7 | 0.9 | 669
Cc1ccc2nc3c(C(=O)NCCCN(C)CCCNC(=O)c4cccc5cc6cc(C)ccc6nc45)cccc3cc2c1 | 1180 | 275 | 190 | 270 | 73 | 34 | 12 | 480 | 0.9 | 1.1 | 268
CN(CCCNC(=O)c1cccc2cc3cccc(Cl)c3nc12)CCCNC(=O)c1cccc2cc3cccc(Cl)c3nc12 | 12000 | 33 | 167 | 46 | 8 | 31 | 14 | 1200 | 0.55 | 1 | 95.9
Cc1ccc2cc3ccccc3nc2c1C(=O)NCCCN(C)CCCNC(=O)c1c(C)ccc2cc3ccccc3nc12 | 13000 | 1300 | 3030 | 3500 | 2400 | 1430 | 446 | 16000 | 0.9 | 1 | 6360
CN(CCCNC(=O)c1cccc2cc3c(Cl)cccc3nc12)CCCNC(=O)c1cccc2cc3c(Cl)cccc3nc12 | 1070 | 238 | 614 | 750 | 123 | 120 | 216 | 624 | 0.8 | 1.2 | 450
CN(CCCNC(=O)c1cccc2cc3cccc(C(F)(F)F)c3nc12)CCCNC(=O)c1cccc2cc3cccc(C(F)(F)F)c3nc12 | 1260 | 115 | 79 | 240 | 39 | 33 | 32 | 1290 | 0.85 | 1.1 | 600

These reach a lower GI50 (SK-OV-3). Values come first.

GI50 (SK-OV-3) [nM] | IC50 (Jurkat [1]) [nM] | GI50 (MCF7) [nM] | IC50 (P388) [nM] | IC50 [3] [nM] | GI50 (HT-29) [nM] | GI50 (HCT-116) [nM] | Structure (SMILES) | GI50 (NCI/ADR-RES) [nM] | Ratio (Jurkat [2]) | Ratio (Jurkat [4]) | GI50 (CAKI-1) [nM]
845 | 49 | < 10 | 16 | 35 | < 10 | < 10 | CN(CCCNC(=O)c1cccc2cc3cccc(F)c3nc12)CCCNC(=O)c1cccc2cc3cccc(F)c3nc12 | 93 | 0.6 | 0.9 | 34
594 | 71 | 174 | 180 | 16 | 60 | 13 | Cc1cccc2nc3c(C(=O)NCCCN(C)CCCNC(=O)c4cccc5cc6c(C)cccc6nc45)cccc3cc12 | 1040 | 0.7 | 1 | 58
460 | 255 | 546 | 220 | 67 | 265 | < 10 | Cc1cc(C(=O)NCCCN(C)CCCNC(=O)c2cc(C)cc3cc4ccccc4nc23)c2nc3ccccc3cc2c1 | 657 | 0.7 | 1.1 | 247
87 | 11 | < 10 | 23 | 1.8 | < 10 | < 10 | Cc1cccc2cc3cccc(C(=O)NCCCN(C)CCCNC(=O)c4cccc5cc6cccc(C)c6nc45)c3nc12 | 116 | 0.4 | 0.7 | < 10
